# Rows were chosen to be rich in hits. Some 4.8% of all compounds tested hit in one or more screens of this group.
# Mdm2 MdmX PPI: human Mdm2/MdmX binding inhibition. O15151+Q00987. SaOS-2 split-luciferase Mdm2/MdmX complementation, luminescence. inhibition, % at 8 µM. 330,000 compounds, 3% hits. AID 485346;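 active = inhibition of at least 50% at 8 µM in the primary screen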
# SKKanGAS inh: SKKanGAS growth inhibition; S. pyogenes SKKanGAS, kanamycin growth, BacTiter-Glo, 6 h; inhibition, % at 7.5 µM; 300,000 compounds, 1.3% hits; AID 1662;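 active = mean replicate score, as percent of positive control median, at least 50; inconclusive = mean below 50 but one replicate at or above 50; inactive = mean and every replicate below 50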;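 note: strain carries kanamycin resistance gene driven by streptokinase promoter and grows in 40 µg/ml kanamycin; loss of luminescence reflects streptokinase promoter inhibition or plain growth inhibition; 0% = median of DMSO wells and 100% = positive control at its reference dose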
# Beta apoptosis: blocks beta cell apoptosis. INS-1E cytokine-induced death, ATP luminescence, 48 h; percent of positive-control rescue, neutral wells zero. protection from apoptosis, % (test concentration not listed). 300,000 compounds, 0.8% hits;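 active = Every replicate reaches about 75%, or at least half do and their mean reaches it too, limit read from the data; inconclusive = At least half of replicates reach the limit but their mean does not; inactive = Under half of replicates reach the limit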;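 note: 0% = cytokine-treated negative control wells and 100% = positive control rescue; higher means more ATP so stronger rescue from cytokine killing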
# UPR CHOP act: apoptotic UPR (CHOP) activation. CHO-CHOP luciferase reporter, luminescence; percent of tunicamycin response over DMSO baseline. activation, % at 10 µM. 330,000 compounds, 0.34% hits;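 active = at 10 µM dose, activation of 40% or more, normalized to positive control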;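 note: 100% = tunicamycin at 10 µg/mL and 0% = DMSO alone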
#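 System: CHO-CHOP luciferase reporter cell line | Buffer or medium: F12 medium containing 10% fetal bovine serum | Doses: One dose, 10 µM in 0.5% DMSO | Times: 6 h compound exposure at 37 °C after overnight seeding | Signal: Luciferase luminescence | Read-out: % activation vs tunicamycin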
# XBP1 UPR activ: activators of adaptive arm of unfolded protein response (XBP1). activation, % at 20 µM. CHO-XBP1 luciferase reporter, IRE1-XBP1 UPR activation, luminescence; percent of tunicamycin response, DMSO as zero. 330,000 compounds, 0.33% hits. AID 463104;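 active = versus positive control, 20 µM dose yields 30% or more activation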;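 note: 100% = tunicamycin at 10 µg/mL and 0% = DMSO only wells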
#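 Material: CHO-XBP1 cells stably carrying IRE1-XBP1-driven luciferase reporter | Medium: F12 with 10% serum | Compound dosing: 20 µM single concentration, DMSO 1% | Incubation: Overnight seeding at 37 °C, 6 h compound treatment at 37 °C | Detection: Steady-Glo luminescence read | Read-out basis: % activation of reporter signal versus tunicamycin and DMSO controls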
# CSC inhib: cancer stem cell inhibition; cancer stem cell-like cells viability, luminescence; inhibition, % at 7.5 µM; 300,000 compounds, 1.1% hits; in the data active = inhibition above about 75%; inconclusive = no clear call, values can overlap the other calls; tested in HMLE shEcad cells
# Starred values were filed as active, the others as inactive; ? = inconclusive; . = no result given.
SMILES,Mdm2 MdmX PPI,SKKanGAS inh,Beta apoptosis,UPR CHOP act,XBP1 UPR activ,CSC inhib
COc1ccc(-c2c(C(F)(F)F)[nH]n3c(=O)cc(-c4ccccc4)nc23)cc1,27.6,56.0*,-4.4,-1.1,-1.5,91.8*
Cc1ccc(NC(=S)c2nc3ccccc3[nH]2)c(C)c1,-124.4,81.8*,36.3,3.2,-2.5,35.3
Oc1c(Br)cc(/C=N/n2c(-c3ccccc3)n[nH]c2=S)c(Br)c1O,.,3.0,8.5,.,.,106.1*
N#Cc1ccc(CN2CCN(C(=O)c3ccc(S(=O)(=O)NCc4ccco4)cc3)CC2)cc1,-7.9,.,0.8,-1.1,-4.8,-9.0
Cc1nnc(Sc2nc3ccccc3o2)c2ccccc12,36.7,5.1,-13.7,9.4,-0.2,4.5
CC(C)CCNC(=O)C1CCCN(S(=O)(=O)c2ccc3c(c2)CC(C)N3C(=O)C2CC2)C1 (stereo not given),9.3,-14.7,.,-0.9,-1.0,6.4
CCC(CNc1cc(OC)cc2cccnc12)NC1CCCCC1 (stereo not given),.,7.1,101.4*,.,.,27.1
Cc1ccc(NC(=O)CSCC(=O)N(C)CC(=O)Nc2ccccc2C(F)(F)F)cc1,17.9,.,.,-1.2,-4.0,.
COc1cccc(-c2sc3ccc(OC)cc3c2C#CCC(C)O)c1 (stereo not given),4.8,.,-3.0,3.8,-1.2,113.1*
O=C(OC[C@H]1O[C@@H](OC(=O)c2cc(O)c(O)c(OC(=O)c3cc(O)c(O)c(O)c3)c2)[C@H](OC(=O)c2cc(O)c(O)c(OC(=O)c3cc(O)c(O)c(O)c3)c2)[C@@H](OC(=O)c2cc(O)c(O)c(OC(=O)c3cc(O)c(O)c(O)c3)c2)[C@@H]1OC(=O)c1cc(O)c(O)c(OC(=O)c2cc(O)c(O)c(O)c2)c1)c1cc(O)c(O)c(OC(=O)c2cc(O)c(O)c(O)c2)c1,.,.,11.9,.,.,90.0*
COc1ccc(-c2oc3ccc(N4CCOCC4)cc3c2C#CCO)cc1,8.9,20.4,.,-2.9,0.4,96.9*
O=C(Nc1ccc(F)cc1F)c1ccc2c(=O)n3c(nc2c1)CCC3,-19.3,.,.,1.3,-6.2,.
S=C(N/N=C/c1ccc2c(c1)OCO2)NC1CC2CCC1C2 (stereo not given),-35.1,-12.2,11.4,5.3,8.8,51.2
C/C(=N\NC(=O)c1cc(Br)ccc1O)c1cccc(NC(=O)c2ccccc2F)c1,19.3,63.2*,0.6,0.7,-1.1,16.7
COc1ccc2sc(-c3ccc(SC)cc3)c(C#CC(C)(C)O)c2c1,49.4,.,-6.7,4.5,7.9,105.0*
Cc1ccc2[nH]c3nc(N/N=C/c4cccc(O)c4)nnc3c2c1,20.1,2.7,-3.1,5.6,-1.7,80.8*
COc1ccc(C(=O)Nc2ccc3c(c2)n(C)c(=O)n3C)cc1OC,41.7,-0.4,-5.6,2.0,-1.6,-10.0
Cc1cc(C(=O)N2CCN(S(=O)(=O)c3ccc(C)c(C)c3)CC2)no1,-0.2,.,.,0.5,-2.5,.
CCOc1cc(N2CCOCC2)c(OCC)cc1NC(=O)CN1CCC(Cc2ccccc2)CC1,13.1,-0.7,-4.5,0.2,-1.6,84.3*
O=C(Nc1nc(-c2cccs2)cs1)c1ccc([N+](=O)[O-])o1,34.8,.,-11.0,22.8,2.9,90.2*
CC(C)(C)c1cc(NCc2ccccn2)n2ncc(-c3ccccc3)c2n1,48.3,108.0*,.,7.6,0.6,77.8*
CC1(C)Cc2c(c(N3CCOCC3)nc3sc4c(NCCN5CCOCC5)nnnc4c23)CS1,21.1,3.5,5.7,-0.6,11.2,-8.3
CCOC(=O)CNC(=O)N1CCCC(Cc2ccccc2)(C(=O)OCC)C1 (stereo not given),.,-3.2,-0.8,.,.,8.9
COc1ccc2nc(NC(=O)c3ccoc3C)sc2c1,-78.2,65.8*,42.5,-0.7,-3.2,70.0
COc1ccc(Cc2nnc3sc(SCC(=O)Nc4ccccc4)nn3c2=O)cc1OC,-1.6,-12.3,.,-0.2,-2.2,11.2
COc1ccc(-c2ccc(C)cc2)cc1[C@H]1[C@@H]2C=CCC[C@@]2(C)C(=O)N1Cc1ccccc1,40.5,41.4,3.6,0.0,-0.4,115.3*
O=C(/C=C/c1ccc(O)c(O)c1)OC(Cc1ccc(O)c(O)c1)C(=O)O (stereo not given),-23.7,0.7,.,-0.2,5.4,-0.3
COc1ccc2c(c1)c1ncn(CCc3ccccc3)c(=O)c1n2C,5.8,-5.4,-8.6,0.9,2.9,73.6
COc1ccc(NC(=S)NC(NC(=O)c2ccc(Cl)cc2Cl)C(Cl)(Cl)Cl)c([N+](=O)[O-])c1 (stereo not given),29.6,50.0*,.,0.0,-1.1,.
